Measurements published in ChEMBL document CHEMBL1221305, “Synthesis and evaluation of oryzalin analogs against Toxoplasma gondii” (Bioorg Med Chem Lett, 2010).
Calls of active or inactive are those of the source. No cut-off for these calls is given here.

tested on: Toxoplasma gondii; assay: Antimicrobial activity against Toxoplasma gondii infected in HFF after 8 days by plaque assay; assay type: functional, organism-based; conditions: 192 h

Compound | IC50 [nM]
CCCN(CCC)c1c([N+](=O)[O-])cc(S(N)(=O)=O)cc1[N+](=O)[O-] [ORYZALIN] | 250
CCCN(CCC)c1c([N+](=O)[O-])cc(C(F)(F)F)cc1[N+](=O)[O-] [TRIFLURALIN] | 650
CCCN(CCC)c1c([N+](=O)[O-])cc(S(=O)(=O)NCCO)cc1[N+](=O)[O-] | 26000
CCCCN(CCCC)c1c([N+](=O)[O-])cc(C(F)(F)F)c(N)c1[N+](=O)[O-] | 510
CCCN(CCC)c1c([N+](=O)[O-])cc(S(=O)(=O)N(C)C)cc1[N+](=O)[O-] | 3400
CCCCN(CCCC)c1c([N+](=O)[O-])cc(S(N)(=O)=O)cc1[N+](=O)[O-] | 1100
CCN(CC)c1c([N+](=O)[O-])cc(C(F)(F)F)c(N)c1[N+](=O)[O-] [DINITRAMINE] | 70
CCCN(CCC)c1c([N+](=O)[O-])cc([N+](=O)[O-])cc1C(F)(F)F | 7800
NS(=O)(=O)c1cc([N+](=O)[O-])c(N(Cc2ccccc2)CC2CC2)c([N+](=O)[O-])c1 | 2100
CCCN(CCC)c1c(C#N)cc(S(N)(=O)=O)cc1C#N | 4800
CC(C)CN(CC(C)C)c1c([N+](=O)[O-])cc(S(N)(=O)=O)cc1[N+](=O)[O-] | 350
CCCN(CCC)c1c([N+](=O)[O-])cc(S(=O)(=O)Nc2ccc(O)cc2)cc1[N+](=O)[O-] | 2600
CCCN(CCC)c1c([N+](=O)[O-])cc(S(=O)(=O)Nc2ccccc2)cc1[N+](=O)[O-] | 6700
CCCN(CCC)c1c([N+](=O)[O-])cc(C(F)(F)F)c(N)c1[N+](=O)[O-] | 36
NS(=O)(=O)c1cc([N+](=O)[O-])c(N(CCCl)Cc2ccccc2)c([N+](=O)[O-])c1 | 850
NS(=O)(=O)c1cc([N+](=O)[O-])c(N(CCCCl)Cc2ccccc2)c([N+](=O)[O-])c1 | 2600

tested on: Toxoplasma gondii RH; assay: Inhibition of tubulin in Toxoplasma gondii RH infected in HFF assessed as microtubules disruption at 0.5 uM after 28 hrs by immunofluorescence assay; conditions: not given
Method in brief: (§1)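 Human foreskin fibroblast (HFF) cultures infected with intracellular Toxoplasma were treated for 28 h with 0.5 µM compound in DMSO, with DMSO vehicle as control. Read-out was immunofluorescence: host cell microtubules in red, parasite subpellicular microtubules/tubulin in green, and host and parasite DNA in blue. Microtubules were scored as filamentous linear arrays or as diffuse staining, with matched phase-contrast images.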

Compound | inhibition
CCCN(CCC)c1c([N+](=O)[O-])cc(C(F)(F)F)c(N)c1[N+](=O)[O-] | Active

tested on: Toxoplasma gondii RH; assay: Inhibition of tubulin in Toxoplasma gondii RH infected in HFF assessed as microtubules disruption at 10 to 25 uM after 28 hrs by immunofluorescence assay; conditions: not given
Method in brief: (§2)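 Human fibroblast (HFF) cultures infected with intracellular T. gondii were exposed to compound in DMSO, with DMSO-only controls. They were fixed 28 h after infection for immunofluorescence. Parasite subpellicular microtubules were stained green, with host microtubules or parasite surface antigen P30/SAG1 in red and DNA in blue. Matched phase-contrast images were taken, and parasites per vacuole were scored.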

Compound | inhibition
NS(=O)(=O)c1cc([N+](=O)[O-])c(N(CCc2ccccc2)CCc2ccccc2)c([N+](=O)[O-])c1 | inactive
NS(=O)(=O)c1cc([N+](=O)[O-])c(N(Cc2ccccc2)Cc2ccccc2)c([N+](=O)[O-])c1 | inactive
Cc1ccc(CN(Cc2ccc(C)cc2)c2c([N+](=O)[O-])cc(S(N)(=O)=O)cc2[N+](=O)[O-])cc1 | inactive
NS(=O)(=O)c1cc([N+](=O)[O-])c(N(CC2CCCCC2)CC2CCCCC2)c([N+](=O)[O-])c1 | inactive

tested on: HFF; assay: Cytotoxicity against HFF assessed as reduction of cell viability at 0.5 uM after 17 hrs by MTS assay; assay type: cell-based; conditions: human
Method in brief: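 Host HFF cells were treated for 17 h with compound at 0.5 µM or 30 µM. Viable cells were quantified by tetrazolium dye (MTS, CellTiter reagent) assay.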

Compound | Activity
CCCN(CCC)c1c([N+](=O)[O-])cc(C(F)(F)F)c(N)c1[N+](=O)[O-] | Non-toxic

tested on: Toxoplasma gondii; assay: Antimicrobial activity against Toxoplasma gondii RH infected in HFF assessed as inhibition of parasite replication at 0.5 uM after 28 hrs by immunofluorescence assay; assay type: functional, organism-based; conditions: not given

Compound | inhibition
CCCN(CCC)c1c([N+](=O)[O-])cc(C(F)(F)F)c(N)c1[N+](=O)[O-] | Active

tested on: Toxoplasma gondii; assay: Antimicrobial activity against Toxoplasma gondii RH infected in HFF assessed as inhibition of parasite replication at 10 to 25 uM after 28 hrs by immunofluorescence assay; assay type: functional, organism-based; conditions: not given; method in brief: as §2

Compound | inhibition
NS(=O)(=O)c1cc([N+](=O)[O-])c(N(CCc2ccccc2)CCc2ccccc2)c([N+](=O)[O-])c1 | Active
NS(=O)(=O)c1cc([N+](=O)[O-])c(N(Cc2ccccc2)Cc2ccccc2)c([N+](=O)[O-])c1 | Active
Cc1ccc(CN(Cc2ccc(C)cc2)c2c([N+](=O)[O-])cc(S(N)(=O)=O)cc2[N+](=O)[O-])cc1 | Active
NS(=O)(=O)c1cc([N+](=O)[O-])c(N(CC2CCCCC2)CC2CCCCC2)c([N+](=O)[O-])c1 | Active

tested on: HFF; assay: Cytotoxicity against HFF assessed as cell vacuolation at 30 uM after 17 hrs by MTS assay; assay type: cell-based; conditions: human

Compound | Activity
NS(=O)(=O)c1cc([N+](=O)[O-])c(N(CCc2ccccc2)CCc2ccccc2)c([N+](=O)[O-])c1 | Toxic
Cc1ccc(CN(Cc2ccc(C)cc2)c2c([N+](=O)[O-])cc(S(N)(=O)=O)cc2[N+](=O)[O-])cc1 | Toxic

target: Tubulin (Homo sapiens) (UniProt P68371+Q9H4B7+P0DPH7+P68366+Q13509+Q71U36+P04350+Q3ZCM7+P07437+P68363+Q9BQE3+Q6PEY2+Q13885+Q9BVA1+Q9BUF5); assay: Inhibition of tubulin in HFF assessed as microtubules disruption at 0.5 uM after 28 hrs by immunofluorescence assay; conditions: not given; method in brief: as §1

Compound | Activity
CCCN(CCC)c1c([N+](=O)[O-])cc(C(F)(F)F)c(N)c1[N+](=O)[O-] | Non-toxic

tested on: HFF; assay: Cytotoxicity against HFF assessed as assessed as reduction of cell viability at 30 uM after 17 hrs by MTS assay; assay type: cell-based; conditions: human

Compound | Activity
NS(=O)(=O)c1cc([N+](=O)[O-])c(N(CCc2ccccc2)CCc2ccccc2)c([N+](=O)[O-])c1 | Toxic

tested on: Toxoplasma gondii; assay: Antimicrobial activity against Toxoplasma gondii RH infected in HFF assessed as inhibition of parasite growth at 10 to 25 uM after 28 hrs by immunofluorescence assay; assay type: functional, organism-based; conditions: not given; method in brief: as §2

Compound | inhibition
NS(=O)(=O)c1cc([N+](=O)[O-])c(N(CCc2ccccc2)CCc2ccccc2)c([N+](=O)[O-])c1 | Active
NS(=O)(=O)c1cc([N+](=O)[O-])c(N(Cc2ccccc2)Cc2ccccc2)c([N+](=O)[O-])c1 | Active
Cc1ccc(CN(Cc2ccc(C)cc2)c2c([N+](=O)[O-])cc(S(N)(=O)=O)cc2[N+](=O)[O-])cc1 | Active
NS(=O)(=O)c1cc([N+](=O)[O-])c(N(CC2CCCCC2)CC2CCCCC2)c([N+](=O)[O-])c1 | Active
